Read-outs that look alike come from different tables or passages of the source.
Assays:
Colo-205 cells = experiment: MTT cytotoxicity assay, colon; format: cell-based, human; settings: read-out: Colon (Colo-205) IC50
Summary of the method: (§1)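 Human Colo-205, PC-3, THP-1 and A549 cancer cells and normal epithelial fR-2 cells were grown in RPMI-1640 or DMEM with 10% fetal calf serum, penicillin and streptomycin, at 37 °C in 5.0% CO2. After overnight attachment, cells were exposed to 0.07, 0.7, 7.0 and 70.0 μM test compound for 24 h, then to MTT (250 μg mL−1) for 3–4 h. OD was read at 570 nm. Growth (%) = test OD/untreated OD × 100. IC50 was taken from concentration–growth curves as the mean of triplicates.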

fR-2 cells = experiment: MTT cytotoxicity assay, normal epithelial cell line; format: cell-based; settings: read-out: Normal (fR-2) IC50
Summary of the method: as §1

PC-3 cells = experiment: MTT cytotoxicity assay, prostate; format: cell-based, human; settings: read-out: Prostate (PC-3) IC50
Summary of the method: as §1

THP-1 cells = experiment: MTT cytotoxicity assay, leukemia; format: cell-based, human; settings: read-out: Leukemia (THP-1) IC50
Summary of the method: as §1

A549 cells = experiment: MTT cytotoxicity assay, lung; format: cell-based, human; settings: read-out: Lung (A549) IC50
Summary of the method: as §1

[1] = system: Colo-205, PC-3, THP-1, A549 and fR-2 cells; experiment: MTT cytotoxicity assay, statements on the whole cell line panel; format: cell-based; settings: Homo sapiens, 24 h, read-out: IC50 values (all tested cell lines)
Summary of the method: as §1

[2] = MTT, 24 h treatment, n = 3, mean ± SD

Row | SMILES | IC50 (Colo-205 cells; Homo sapiens, COLO 205, 24 h) [µM] | IC50 (fR-2 cells; FR2, 24 h) [µM] | IC50 (PC-3 cells; Homo sapiens, PC-3, 24 h) [µM] | IC50 (THP-1 cells; Homo sapiens, THP-1, 24 h) [µM] | IC50 (A549 cells; Homo sapiens, A549, 24 h) [µM] | IC50 [1] [µM] | IC50 (PC-3 cells; [2]) [µM] | IC50 (THP-1 cells; [2]) [µM] | IC50 (Colo-205 cells; [2]) [µM] | IC50 (fR-2 cells; [2]) [µM] | IC50 (A549 cells; [2]) [µM]
1 | O=c1[nH]cc(F)c(=O)[nH]1 [5-Fluorouracil, reference compound] | 33.9 ± 1.9 | 335 ± 3.8 | – | – | – | – | – | – | – | – | –
2 | CCOC(=O)C1=C(C)NC(=O)NC1C(C)=CCc1cc2oc(=O)ccc2cc1OC (stereo not drawn) [Compound 5a, Ethyl 4-(4-(6-methoxy-2-oxo-2H-chromen-7-yl)but-2-en-2-yl)-6-methyl-2-oxo-1,2,3,4-tetrahydropyrimidine-5-carboxylate] | 37.6 ± 1.1 | 68.8 ± 1.1 | 40.8 ± 1.7 | 65.8 ± 1.4 | 67.8 ± 1.7 | – | – | – | – | – | –
3 | CCCC1NC(=O)NC(C)=C1C(=O)OCC (stereo not drawn) [Compound 6a, Ethyl 1,2,3,4-tetrahydro-6-methyl-2-oxo-4-propylpyrimidine-5-carboxylate] | > 70 | > 70 | > 70 | > 70 | > 70 | > 70 | – | – | – | – | –
4 | CCCCC1NC(=O)NC(C)=C1C(=O)OCC (stereo not drawn) [Compound 7a, Ethyl 4-butyl-1,2,3,4-tetrahydro-6-methyl-2-oxopyrimidine-5-carboxylate] | > 70 | > 70 | > 70 | > 70 | > 70 | > 70 | – | – | – | – | –
5 | CCCCCC1NC(=O)NC(C)=C1C(=O)OCC (stereo not drawn) [Compound 8a] | – | – | – | – | – | – | 22.2 ± 1.6 | 43.8 ± 1.4 | 18.6 ± 1 | 67.2 ± 1.5 | 63.4 ± 1.1
6 | CCCCCCC1NC(=O)NC(C)=C1C(=O)OCC (stereo not drawn) [Compound 9a, Ethyl-4-hexyl-1,2,3,4-tetrahydro-6-methyl-2-oxo-pyrimidine-5-carboxylate] | > 70 | > 70 | > 70 | > 70 | > 70 | > 70 | – | – | – | – | –
7 | CCOC(=O)C1=C(C)NC(=O)NC1C=Cc1cccc(O)c1 (stereo not drawn) [Compound 10a, Ethyl-4-(3-hydroxystyryl)-1,2,3,4-tetrahydro-6-methyl-2-oxopyrimidine-5-carboxylate] | > 70 | > 70 | 29.4 ± 1.2 | 42.1 ± 1.7 | > 70 | – | – | – | – | – | –
8 | CCOC(=O)C1=C(C)NC(=O)NC1C1=Cc2ccccc2CC1 (stereo not drawn) [Compound 11a, Ethyl-4-(3,4-dihydronaphthalen-2-yl)-6-methyl-2-oxo-1,2,3,4-tetrahydropyrimidine-5-carboxylate] | > 70 | > 70 | 29.3 ± 1.3 | > 70 | > 70 | – | – | – | – | – | –
9 | CCOC(=O)C1=C(C)NC(=O)NC1C1=C(Cl)c2ccccc2CC1 (stereo not drawn) [Compound 12a, Ethyl-4-(1-chloro-3,4-dihydronaphthalen-2-yl)-6-methyl-2-oxo-1,2,3,4-tetrahydropyrimidine-5-carboxylate] | > 70 | > 70 | > 70 | > 70 | > 70 | > 70 | – | – | – | – | –
10 | CCOC(=O)C1=C(C)NC(=O)NC1/C(CC(=O)OC)=C(\Cl)c1ccc(OC)c(OC)c1 (stereo not drawn) [Compound 13a, Ethyl-4-((Z)-3-(methoxycarbonyl)-1-chloro-1-(3,4-dimethoxyphenyl)prop-1-en-2-yl)-1,2,3,4-tetrahydro-6-methyl-2-oxopyrimidine-5-carboxylate] | 59.4 ± 1.6 | 67.6 ± 2.5 | 35.4 ± 2.2 | 23.2 ± 1.4 | 30.3 ± 2.9 | – | – | – | – | – | –
11 | CCOC(=O)C1=C(C)NC(=O)NC1c1ccc2c(c1)CCC(C)(C)O2 (stereo not drawn) [Compound 14a, Ethyl-1,2,3,4-tetrahydro-6-methyl-4-(2,2-dimethylchroman-6-yl)-2-oxo-pyrimidine-5-carboxylate] | > 70 | > 70 | > 70 | > 70 | > 70 | – | – | – | – | – | –
12 | CCOC(=O)C1=C(C)NC(=O)NC1/C=C\c1ccc2c(c1)CCC(C)(C)O2 (stereo not drawn) [Compound 15a, Ethyl-1,2,3,4-tetrahydro-6-methyl-4-((Z)-2-(2,2-dimethylchroman-6-yl)vinyl)-2-oxo-pyrimidine-5-carboxylate] | 27.3 ± 1.8 | > 70 | > 70 | > 70 | > 70 | – | – | – | – | – | –
13 | CCOC(=O)C1=C(C)NC(=O)NC1C=Cc1cccc(OC)c1OC (stereo not drawn) [Compound 17a, Ethyl 4-(2,3-dimethoxystyryl)-1,2,3,4-tetrahydro-6-methyl-2-oxopyrimidine-5-carboxylate] | 38.2 ± 1.4 | > 70 | 47.9 ± 2.1 | > 70 | 26.4 ± 1.1 | – | – | – | – | – | –
14 | CCOC(=O)C1=C(C)NC(=O)NC1C=Cc1cc(OC)c(OC)c(OC)c1 (stereo not drawn) [Compound 18a, Ethyl 4-(3,4,5-trimethoxystyryl)-1,2,3,4-tetrahydro-6-methyl-2-oxopyrimidine-5-carboxylate] | > 70 | > 70 | > 70 | > 70 | > 70 | > 70 | – | – | – | – | –
15 | CCOC(=O)C1=C(C)NC(=O)NC1C=Cc1ccc(OC)cc1OC (stereo not drawn) [Compound 19a, Ethyl-4-(2,4-dimethoxystyryl)-1,2,3,4-tetrahydro-6-methyl-2-oxopyrimidine-5-carboxylate] | 33.7 ± 1.8 | > 70 | > 70 | > 70 | 47.8 ± 2.4 | – | – | – | – | – | –
16 | CCOC(=O)C1=C(C)NC(=O)NC1/C=C/c1ccc2c(c1)OCO2 (stereo not drawn) [Compound 20a, Ethyl-4-((E)-2-(benzo[d][1,3]dioxol-6-yl)vinyl)-1,2,3,4-tetrahydro-6-methyl-2-oxo pyrimidine-5-carboxylate] | – | – | – | – | – | – | > 70 | > 70 | 23.4 ± 1.4 | 68.7 ± 1.1 | > 70
17 | CCOC(=O)C1=C(C)NC(=O)NC1c1ccc2c(c1)OCO2 (stereo not drawn) [Compound 21a, Ethyl-4-(benzo[d][1,3]dioxol-6-yl)-1,2,3,4-tetrahydro-6-methyl-2-oxopyrimidine-5-carboxylate] | 48.1 ± 2.1 | > 70 | > 70 | > 70 | > 70 | – | – | – | – | – | –
18 | COc1cccc2c1C(=O)c1c(O)c3c(c(O)c1C2=O)C[C@@](O)(C(=O)CO)C[C@@H]3O[C@H]1C[C@H](N)[C@H](O)[C@H](C)O1 [Doxorubicin, reference compound] | – | – | – | 0.018 ± 0.004 | – | – | – | – | – | – | –
19 | CC(=O)O[C@H]1C(=O)[C@@]2(C)[C@H]([C@H](OC(=O)c3ccccc3)[C@]3(O)C[C@H](OC(=O)[C@H](O)[C@@H](NC(=O)c4ccccc4)c4ccccc4)C(C)=C1C3(C)C)[C@]1(OC(C)=O)CO[C@@H]1C[C@@H]2O [Paclitaxel, reference compound] | – | – | 0.048 ± 0.008 | – | 5.1 ± 0.4 | – | – | – | – | – | –
